The values that follow come from ChEMBL document CHEMBL4422648, “Synthesis, biological evaluation and mode of action studies of novel amidinourea inhibitors of hepatitis C virus (HCV)” (Bioorg Med Chem Lett, 2019).

Calls of active or inactive are those of the source. No cut-off for these calls is given here.

Data set [1] deals with Hepatitis C virus. Description: Antiviral activity against HCV pseudo-particle infected in human HuH7 cells assessed as inhibition of HCV pseudo particles entry at 10 uM preincubated for 1 hr followed by viral infection and measured after 72 hrs by bright-glo luciferase reporter gene assay. The data set is classed as functional, organism-based. The settings on record: Hepacivirus hominis. The method in brief:
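Huh7 cells were pretreated with 10 µM compound for 1 h. They were then infected with HCV pseudo-particles for 3 h in the compound's presence. Entry was detected 72 h post infection; bafilomycin served as the positive control.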
For orientation: In a reporter assay the amount or activity of a reporter protein is the signal.

For a further data set, the system named is Huh-7. Description: Cytotoxicity against human HuH7 cells at 10 uM after 24 hrs by WST-1 assay. The data set is classed as cell-based. The settings on record: huh-7, 24 h. The method in brief: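 Huh7 cells were incubated 24 h with 10 µM of each compound before cell viability was assessed.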
The subject of data set [2] is Hepatitis C virus. Description: Antiviral activity against HCV sub-genomic replicon infected in human Huh7 cells at 10 uM added immediately with viral infection and measured after 24 hrs by bright-glo luciferase reporter gene assay relative to control. It counts as functional. The method in brief:
(§1)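 Huh7 cells were electroporated with HCV subgenomic replicon RNA. Compound at 10 µM was added either immediately at seeding or after 24 h to let replication establish. Luciferase was measured after 24 h of treatment.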

Data set [3] is described as follows: Cytotoxicity against human Huh7-J20 cells infected with HCV sub-genomic replicon assessed as reduction in cell viability up to 30 uM after 24 hrs by WST-1 assay. It counts as cell-based. The method in brief:
(§2)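 Subgenomic replicon RNA was electroporated into cells, which were exposed for 24 h to a dose range from 30 µM in 1:3 dilutions. Replication was read by luciferase, with cell viability measured alongside.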
A general note: In antiviral work, replicon cells carry a viral genome segment that copies itself.

In data set [4] the test system is Hepatitis C virus. Description: Antiviral activity against HCV sub-genomic replicon infected in human Huh7 cells at 10 uM added 24 hrs after viral infection and measured after 24 hrs by bright-glo luciferase reporter gene assay relative to control. It counts as functional, Hepacivirus hominis. The method in brief: as §1
Data set [5] has as its system Internal ribosome entry site (IRES). Description: Inhibition of HCV IRES transfected in human Huh7 cells assessed as inhibition of IRES-mediated translation after 24 hrs by dual luciferase reporter gene assay relative to control. The data set is classed as cell-based. The settings on record: Hepacivirus hominis; dose or concentration not given here. The method in brief: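 Huh7 cells were co-transfected with a plasmid for firefly luciferase driven by the HCV IRES and a plasmid for Renilla luciferase under the TK promoter, used to normalise transfection efficiency. Cells were exposed to compound for 24 h, then assayed by dual luciferase.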

In data set [6] the test system is Hepatitis C virus. Description: Antiviral activity against HCV replicon infected in human Huh7-J17 cells after 24 hrs by bright-glo luciferase reporter gene assay relative to control. It counts as functional, Hepacivirus hominis.
The test system of data set [7] is Hepatitis C virus. Description: Antiviral activity against HCV replicon infected in human Huh7 cells after 8 to 24 hrs by Western blot analysis. The settings on record: Hepacivirus hominis.
In data set [8] the test system is Hepatitis C virus. Description: Antiviral activity against HCV sub-genomic replicon infected in human Huh7 cells after 2 to 24 hrs by bright-glo luciferase reporter gene assay. The settings on record: Hepacivirus hominis. The data set is classed as functional, organism-based. The method in brief:
(§3)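 Time course: Huh7 cells were transfected with HCV replicon RNA (wild-type subgenomic or replication-defective GND) and seeded in the presence of compound. Replication/translation signal was read at 2, 4, 8 and 24 h post transfection and compared with untreated cells at each time point.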

Data set [9] concerns Hepatitis C virus. Description: Antiviral activity against HCV JFH-1 infected in human Huh7-J20 cells after 72 hrs by SEAP based assay. The data set is classed as functional, organism-based, Hepacivirus hominis. The settings on record: JFH-1, Huh7-J20, 72 h. The method in brief:
(§4)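 HCVcc (JFH-1 clone) inoculated onto Huh7-J20 cells for 3 h. Infected cells were then exposed for 72 h to a dose range starting at 30 µM with 1:3 serial dilutions. Viral replication was read after harvest, and cell viability was measured in parallel.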

The test system of data set [10] is Hepatitis C virus. Description: Antiviral activity against HCV replicon infected in human Huh7 cells assessed as reduction in NS5A level after 8 to 24 hrs by Western blot analysis. The data set is classed as functional, organism-based. The settings on record: Hepacivirus hominis. The method in brief:
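After transfection with HCV replicon RNA, Huh7 cells were treated immediately for 8 or 24 h. Lysates were probed by western blot for NS5A and for unprocessed polyprotein.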

Data set [11] relates to Hepatitis C virus. Description: Antiviral activity against HCV sub-genomic replicon infected in human Huh7-J20 cells after 24 hrs by bright-glo luciferase reporter gene assay. The data set is classed as functional, organism-based. The method in brief:
as §2

Data set [12] has as its system Hepatitis C virus. Description: Antiviral activity against HCV replication defective replicon infected in human Huh7 cells after 2 to 8 hrs by bright-glo luciferase reporter gene assay. It counts as functional, organism-based. The settings on record: Hepacivirus hominis. The method in brief: as §3
Data set [13] is described as follows: Cytotoxicity against human Huh7-J20 cells infected with HCV JFH-1 after 72 hrs by WST-1 assay. It counts as cell-based. The method in brief:
as §4
A general note: Formazan colour is commonly taken as a measure of viable cells.

On to `C=CCNC(=O)NC(=N)NCCCCNC(=N)NC(=O)NCC=C`, for which the result in the data set with Hepatitis C virus [1] and in the data set with Hepatitis C virus [2] (Hepacivirus hominis) was inactive. The Activity result in the data set on Huh-7 is “Non-Toxic”.
Consider `C=CCNC(=O)NC(=N)NCCCCNC(=O)c1ccccc1`, for which the result in the data set on Hepatitis C virus [1] and in the data set with Hepatitis C virus [2] (Hepacivirus hominis) was inactive. Also, the Activity entry in the data set with Huh-7 is on record as “Non-Toxic”.
As for `C=CCNC(=O)NC(=N)NCCCCNCCCNC(=N)NC(=O)NCC=C`, the result in the data set on Hepatitis C virus [1] and in the data set on Hepatitis C virus [2] (Hepacivirus hominis) was inactive. The Activity entry in the data set on Huh-7 is “Non-Toxic”.
As to `C=CCNC(=O)NC(=N)NCCCN(C)CCCCN(C)CCCNC(=N)NC(=O)NCC=C`, the result in the data set on Hepatitis C virus [1] and in the data set with Hepatitis C virus [2] (Hepacivirus hominis) was inactive. For the same molecule, the Activity result in the data set with Huh-7 is on record as “Non-Toxic”.
For `N=C(NCCCCCCCCNC(=N)NCc1ccccc1)NCc1ccccc1`, the result in the data set on Hepatitis C virus [1] and with Hepatitis C virus [2] (Hepacivirus hominis) was inactive. The Activity result in the data set with Huh-7 was “Non-Toxic”.
Regarding `C=CCNC(=O)NC(=N)NCCCCN`, the outcome in the data set with Hepatitis C virus [1] and in the data set on Hepatitis C virus [2] (Hepacivirus hominis) was inactive. Besides, the Activity result in the data set with Huh-7 is reported as “Non-Toxic”.
What is called inhibition is the drop in the measured response relative to a control, in per cent. Usually IC50 stands for the midpoint of a concentration-inhibition curve. Read a high IC50 as lower potency. The term CC50 denotes the concentration that lowers cell viability or growth by half. A low value points to harm at low concentration. Take `C=CCNC(=O)NC(=N)NCCCNCCCCNCCCNC(=N)NC(=O)NCC=C`: the Activity entry in [3] is “Non-Toxic”; with Hepatitis C virus [4], 45%; in the data set on Hepatitis C virus [6] it was 45%; in the data set on Huh-7, “Non-Toxic”; with Hepatitis C virus [11] (Hepacivirus hominis), “Dose-dependent effect”; in the data set with Hepatitis C virus [2] it was 90%. Further, the outcome in the data set with Hepatitis C virus [1] was inactive. In data set [5], the inhibition came out at 40%. Further, the result in the data set on Hepatitis C virus [7], in the data set on Hepatitis C virus [8], in the data set on Hepatitis C virus [10] and in the data set with Hepatitis C virus [12] was Active. In addition, the concentration for half-maximal inhibition (IC50) with Hepatitis C virus [9] amounted to 12.3 µM; in the data set on Hepatitis C virus [11] (Huh7-J20, 24 h), 2.65 µM. For the same molecule, it took 81.1 µM to reach half-maximal cytotoxicity in data set [13] (CC50 at 72 h).
Turning to `C#CCNC(=N)NCCCCCCNCCCCCCNC(=N)NCC#C`, the outcome with Hepatitis C virus [1] and in the data set with Hepatitis C virus [2] (Hepacivirus hominis) was inactive. The Activity result in the data set with Huh-7 is “Non-Toxic”.
As for `CO/C1=C\C(C)=C\[C@@H](C)[C@@H](O)[C@@H](C)C/C(C)=C/C=C/[C@H](OC)[C@@H]([C@@H](C)[C@@H](O)[C@H](C)[C@@]2(O)C[C@@H](O)[C@H](C)[C@@H](C(C)C)O2)OC1=O`, the result with Hepatitis C virus [1] was Active.
Consider `C=CCNC(=N)NCCCCCCCCNC(=N)NCC=C`, for which the outcome in the data set on Hepatitis C virus [1] and with Hepatitis C virus [2] (Hepacivirus hominis) was inactive. Moreover, the Activity entry in the data set on Huh-7 was “Non-Toxic”.
As to `C=CCNC(=N)NCCCCCCNCCCCCCNC(=N)NCC=C`, the result in the data set with Hepatitis C virus [1] and with Hepatitis C virus [2] (Hepacivirus hominis) was inactive. Further, in the data set on Huh-7, the Activity entry was “Non-Toxic”.
